Measured values taken from ChEMBL document CHEMBL4049408, “Exploration of 2-((Pyridin-4-ylmethyl)amino)nicotinamide Derivatives as Potent Reversal Agents against P-Glycoprotein-Mediated Multidrug Resistance” (J Med Chem, 2017).

Columns and labels:
K562/A02 [1] = experiment: Cytotoxicity against human K562/A02 cells overexpressing P-gp after 48 hrs by MTT assay; assay type: functional, cell-based; settings: K562/A02, 48 h
Summary of the method: (§1)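 MTT viability in parental K562 and P-gp-overexpressing K562/A02 cells. Compound alone at a concentration series gives the IC50. Mean ± SD of three independent tests.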

K562 [2] = experiment: Cytotoxicity against human K562 cells after 48 hrs by MTT assay; assay type: functional, cell-based; settings: K562, 48 h; summary of the method: as §1
[3] = biological target: T1, ATP-dependent translocase ABCB1 (Homo sapiens, UniProt P08183); experiment: Inhibition of ABCB1 in human K562/A02 cells assessed as potentiation of adriamycin-mediated cytotoxicity by measuring reduction in ADR IC50 at 5 uM after 48 hrs by MTT assay relative to control; assay type: cell-based
Summary of the method: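 K562/A02 cells exposed to a series of adriamycin concentrations with modulator at 5.0 µM; 0.1% DMSO as solvent control. IC50 read by MTT. Reversal fold = IC50 without inhibitor / IC50 with inhibitor. Mean ± SD of three independent tests.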

K562/A02 [4] = experiment: (§2) Cytotoxicity against human K562/A02 cells assessed as cell survival at 5 uM after 48 hrs by MTT assay relative to control; assay type: cell-based; settings: k562/a02, 48 h, 5 µM
Summary of the method: (§3)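 MTT viability assay in P-gp-overexpressing, ADM-resistant K562/A02 cells, alongside parental K562. […] Values are mean ± SD of three independent tests.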

[5] = as §2; assay type: cell-based; settings: K562/A02 cells, read-out: Survival; summary of the method: as §3
[6] = Inhibition of CYP3A4 in rat liver microsomes assessed as 6beta-hydroxytestosterone formation using testosterone as substrate by reverse-phase HPLC analysis; assay type: ADME
[7] = biological target: T1, ATP-dependent translocase ABCB1; experiment: Substrate activity at ABCB1 ATPase in human ABCB1 membrane fraction assessed as increase in ATPase activity at 50 uM preincubated with compound followed by addition of MgATP measured after 1 hr by luciferase reporter gene assay relative to control; assay type: cell membranes
[8] = biological target: T1, ATP-dependent translocase ABCB1; experiment: Inhibition of ABCB1 in human K562/A02 cells assessed as increase in intracellular Rh123 accumulation at 5 uM up to 90 mins by flow cytometry; assay type: cell-based; settings: 1.5 h
Summary of the method: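 K562/A02 cells treated with 5.0 µM modulator; Rh123-associated mean fluorescence intensity read by flow cytometry at 5, 10, 25, 30, 60 and 90 min. Untreated cells as negative control. Mean ± SD of three experiments.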

K562 [9] = experiment: Resistance index, ratio of IC50 for human K562/A02 cells to IC50 for human K562 cells; assay type: functional
Summary of the method: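 Adriamycin IC50 measured by MTT in K562/A02 and in parental K562 cells. Fold resistance is the ratio of the resistant-line IC50 to the sensitive-line IC50. Mean ± SD of three independent tests.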

T1 sequence (P08183 whole entry): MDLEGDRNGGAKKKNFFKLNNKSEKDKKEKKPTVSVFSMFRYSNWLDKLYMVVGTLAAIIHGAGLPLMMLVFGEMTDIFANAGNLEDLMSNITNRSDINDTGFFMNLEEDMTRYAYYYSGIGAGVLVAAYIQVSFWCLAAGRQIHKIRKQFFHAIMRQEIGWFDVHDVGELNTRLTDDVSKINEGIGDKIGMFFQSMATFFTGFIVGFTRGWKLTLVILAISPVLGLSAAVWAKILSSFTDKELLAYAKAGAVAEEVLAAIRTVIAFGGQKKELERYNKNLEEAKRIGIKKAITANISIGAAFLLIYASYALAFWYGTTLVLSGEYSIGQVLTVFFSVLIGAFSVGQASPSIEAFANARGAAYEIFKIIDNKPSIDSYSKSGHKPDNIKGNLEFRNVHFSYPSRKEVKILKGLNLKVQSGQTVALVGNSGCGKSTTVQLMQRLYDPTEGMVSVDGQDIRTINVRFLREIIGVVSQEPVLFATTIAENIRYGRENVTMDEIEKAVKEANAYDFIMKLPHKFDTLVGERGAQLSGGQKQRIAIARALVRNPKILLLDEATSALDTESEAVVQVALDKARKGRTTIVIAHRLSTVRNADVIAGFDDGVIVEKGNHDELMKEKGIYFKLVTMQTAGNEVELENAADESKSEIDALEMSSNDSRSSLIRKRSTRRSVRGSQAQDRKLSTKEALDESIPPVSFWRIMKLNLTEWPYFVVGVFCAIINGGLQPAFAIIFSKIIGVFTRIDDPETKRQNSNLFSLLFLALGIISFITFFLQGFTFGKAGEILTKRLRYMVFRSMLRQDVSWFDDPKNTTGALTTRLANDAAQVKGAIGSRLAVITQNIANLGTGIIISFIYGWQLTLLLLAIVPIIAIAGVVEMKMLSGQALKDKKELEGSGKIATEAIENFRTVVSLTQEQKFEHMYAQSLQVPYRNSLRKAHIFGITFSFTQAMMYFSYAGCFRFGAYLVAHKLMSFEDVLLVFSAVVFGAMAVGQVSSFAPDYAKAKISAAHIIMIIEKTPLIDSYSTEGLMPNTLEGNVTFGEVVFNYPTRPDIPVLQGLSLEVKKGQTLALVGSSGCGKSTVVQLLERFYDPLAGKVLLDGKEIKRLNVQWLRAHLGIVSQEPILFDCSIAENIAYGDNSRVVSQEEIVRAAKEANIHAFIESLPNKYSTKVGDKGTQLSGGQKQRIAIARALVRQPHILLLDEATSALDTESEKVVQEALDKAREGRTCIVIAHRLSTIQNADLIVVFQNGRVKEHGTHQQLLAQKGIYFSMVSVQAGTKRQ

| fold change (FC) [7] | inhibition (INH) [8] | SMILES | IC50 (K562/A02 [1]) [µM] | IC50 (K562 [2]) [µM] | fold change (FC) [3] | Activity (K562/A02 [4]) | viability at 48 h, 5 µM [5] [%] | inhibition (INH) [6] | Ratio IC50 (K562 [9]) |
| --- | --- | --- | --- | --- | --- | --- | --- | --- | --- |
|  |  | O=C(Nc1ccc(CCN2CCOCC2)cc1)c1cccnc1NCc1ccncc1 | > 100 | > 100 | 5.64 | Non-Toxic |  |  |  |
|  |  | COc1ccc(CN(C)C(=O)c2cccnc2NCc2ccncc2)cc1OC | > 100 | > 100 | 9.58 |  | > 90 |  |  |
|  |  | COc1cc2c(cc1OC)C(C(C)(C)C)N(C(=O)c1cccnc1NCc1ccncc1)CC2 (stereo unspecified) | > 100 | > 100 | 2.66 | Non-Toxic |  |  |  |
|  |  | CN1CCN(c2ccc(NC(=O)c3cccnc3NCc3ccncc3)cc2)CC1 | > 100 | > 100 | 4.93 |  | > 90 |  |  |
|  |  | CC(C)(C)c1ccc(NC(=O)c2cccnc2NCc2ccncc2)cc1 | > 100 | > 100 | 4.27 |  | > 90 |  |  |
|  |  | COc1cc2c(cc1OC)C(Cc1cccc3ccccc13)N(C(=O)c1cccnc1NCc1ccncc1)CC2 (stereo unspecified) | > 100 | > 100 | 2.51 | Non-Toxic |  |  |  |
|  |  | O=C(NCCc1cccs1)c1cccnc1NCc1ccncc1 | > 100 | > 100 | 1.37 |  | > 90 |  |  |
|  |  | O=C(Nc1nc2ccccc2[nH]1)c1cccnc1NCc1ccncc1 | > 100 | > 100 | 1.69 |  | > 90 |  |  |
|  |  | COc1cccc(NC(=O)c2cccnc2NCc2ccncc2)c1 | > 100 | > 100 | 3.76 |  | > 90 |  |  |
|  |  | COc1cc2c(cc1OC)C(c1ccccc1)N(C(=O)c1cccnc1NCc1ccncc1)CC2 (stereo unspecified) | > 100 | > 100 | 2.96 | Non-Toxic |  |  |  |
|  |  | CC(=O)N1CCN(c2ccc(OCC3COC(Cn4ccnc4)(c4ccc(Cl)cc4Cl)O3)cc2)CC1 (stereo unspecified) [KETOCONAZOLE] |  |  |  |  |  | Dose-dependent effect |  |
|  |  | COc1ccc(CCNC(=O)c2cccnc2NCc2ccncc2)cc1OC | > 100 | > 100 | 16.6 |  | > 90 |  |  |
|  |  | O=C(c1ccccc1)c1ccccc1NC(=O)c1cccnc1NCc1ccncc1 | > 100 | > 100 | 1.28 | Non-Toxic |  |  |  |
|  |  | O=C(Nc1ccc(OC(F)(F)F)cc1)c1cccnc1NCc1ccncc1 | 28.7 | 24.2 | 8.42 |  | > 90 |  |  |
|  |  | O=C(Nc1cccc2ccccc12)c1cccnc1NCc1ccncc1 | > 100 | > 100 | 7.74 |  | > 90 |  |  |
|  |  | O=C(Nc1ccc(-c2ccccc2)cc1)c1cccnc1NCc1ccncc1 | 27.9 | 17 | 12.69 |  | > 90 |  |  |
|  |  | O=C(NC(c1ccccc1)c1ccccc1)c1cccnc1NCc1ccncc1 | > 100 | > 100 | 3.94 | Non-Toxic |  |  |  |
|  |  | COc1ccc(C2c3cc(OC)c(OC)cc3CCN2C(=O)c2cccnc2NCc2ccncc2)cc1OC (stereo unspecified) | > 100 | > 100 | 3.44 | Non-Toxic |  |  |  |

| fold change (FC) [7] | inhibition (INH) [8] | SMILES | IC50 (K562/A02 [1]) [µM] | IC50 (K562 [2]) [µM] | fold change (FC) [3] | Activity (K562/A02 [4]) | viability at 48 h, 5 µM [5] [%] | inhibition (INH) [6] | Ratio IC50 (K562 [9]) |
| --- | --- | --- | --- | --- | --- | --- | --- | --- | --- |
|  |  | COc1cc2c(cc1OC)CN(C(=O)c1cccnc1NCc1ccncc1)CC2 | 85.7 | 72.5 | 17.97 | Non-Toxic |  |  |  |
|  |  | COc1cccc(-c2nnc(NC(=O)c3cccnc3NCc3ccncc3)s2)c1 | > 100 | 39.5 | 4.6 |  | > 90 |  |  |
|  |  | O=C(Nc1ccc(N2CCOCC2)cc1)c1cccnc1NCc1ccncc1 | > 100 | > 100 | 18.8 |  | > 90 |  |  |
|  |  | O=C(Nc1ccc(N2CCCCC2)cc1)c1cccnc1NCc1ccncc1 | > 100 | > 100 | 5.21 |  | > 90 |  |  |
|  |  | O=C(c1cccnc1NCc1ccncc1)N1CCC(N2CCCCC2)CC1 | > 100 | 51.4 | 1.2 |  | > 90 |  |  |
|  |  | O=C(NCc1ccncc1)c1cccnc1NCc1ccncc1 | > 100 | > 100 | 7.92 |  | > 90 |  |  |
|  |  | CN1CCN(CCc2ccc(NC(=O)c3cccnc3NCc3ccncc3)cc2)CC1 | > 100 | > 100 | 2.04 | Non-Toxic |  |  |  |
|  |  | O=C(Nc1ccc(F)c(Cl)c1)c1cccnc1NCc1ccncc1 | 27.9 | 78.9 | 6.6 |  | > 90 |  |  |
|  |  | O=C(c1cccnc1NCc1ccncc1)N(Cc1ccccc1)Cc1ccccc1 | 82.2 | 76.4 | 10.14 | Non-Toxic |  |  |  |
|  |  | COc1cc(NC(=O)c2cccnc2NCc2ccncc2)cc(OC)c1OC | > 100 | > 100 | 3.51 |  | > 90 |  |  |
| 2.56 | Active | COc1ccc(CCN(C)CCCC(C#N)(c2ccc(OC)c(OC)c2)C(C)C)cc1OC (stereo unspecified) | 31.3 to 33.6 | 36.7 to 37.3 |  |  |  |  |  |
|  |  | O=C(NC1CCCc2ccccc21)c1cccnc1NCc1ccncc1 (stereo unspecified) | > 100 | 66.1 | 4.24 |  | > 90 |  |  |
|  |  | COc1cccc2c1C(=O)c1c(O)c3c(c(O)c1C2=O)C[C@@](O)(C(=O)CO)C[C@@H]3O[C@H]1C[C@H](N)[C@H](O)[C@H](C)O1.Cl [DOXORUBICIN HYDROCHLORIDE] | 54 to 56.8 | 0.51 to 0.58 |  |  |  |  | 105.8 |
|  |  | O=C(Nc1ccc2c(c1)Cc1ccccc1-2)c1cccnc1NCc1ccncc1 | > 100 | 70 | 13.65 | Non-Toxic |  |  |  |
|  |  | COc1cc2c(cc1OC)C(c1ccco1)N(C(=O)c1cccnc1NCc1ccncc1)CC2 (stereo unspecified) | > 100 | > 100 | 1.52 | Non-Toxic |  |  |  |
|  |  | COc1ccc(NC(=O)c2cccnc2NCc2ccncc2)cc1Cl | > 100 | > 100 | 5.29 |  | > 90 |  |  |
|  |  | Cc1cccc(Cl)c1NC(=O)c1cnc(NC(=O)c2cccnc2NCc2ccncc2)s1 | 86 | 57.7 | 7.95 | Non-Toxic |  |  |  |
